Experimental data from ChEMBL document CHEMBL1765022, “Synthesis and biological evaluation of tetracyclic thienopyridones as antibacterial and antitumor agents” (Bioorg Med Chem, 2011).
≈ marks a conversion by molar mass, not a printed value.

System: Haemophilus influenzae
Experiment: Antimicrobial activity against Haemophilus influenzae ATCC 19418 by broth dilution method
Format: functional
Settings: not given
Summary of the method: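 H. influenzae was grown in Haemophilus Test Medium using twofold serial broth dilution. […] Drug-free, DMSO-only and organism-free control tubes were included. Triplicates, with at least three independent experiments.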

SMILES | MIC [µg/mL]
CO/N=C1\CN(c2nc3c(cc2F)c(=O)c(C(=O)O)cn3C2CC2)CC1CN (stereo not given) [GEMIFLOXACIN] | 0.015 (≈ 0.0385 µM)
COc1c(C)cc2c([nH]c3c2sc2c3c(=O)c(C(=O)O)cn2C2CC2)c1C | 6 (≈ 15.7 µM)
O=C(O)c1cn(C2CC2)c2sc3c4ccccc4[nH]c3c2c1=O | 0.03 (≈ 0.0925 µM)

System: Staphylococcus aureus
Experiment: Antimicrobial activity against quinilone-pencillin-resistant Staphylococcus aureus isolate SAR 4790 by broth dilution method
Format: functional
Settings: not given
Summary of the method: (§1)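 Twofold serial broth dilution in Mueller Hinton Broth. […] Drug-free tubes, DMSO-only tubes and organism-free tubes served as growth, solvent and sterility controls. Three replicates per organism, at least three independent experiments.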

SMILES | MIC [µg/mL]
CO/N=C1\CN(c2nc3c(cc2F)c(=O)c(C(=O)O)cn3C2CC2)CC1CN (stereo not given) [GEMIFLOXACIN] | 50 (≈ 128 µM)
COc1c(C)cc2c([nH]c3c2sc2c3c(=O)c(C(=O)O)cn2C2CC2)c1C | > 100
O=C(O)c1cn(C2CC2)c2sc3c4ccccc4[nH]c3c2c1=O | > 100

System: Escherichia coli
Experiment: Antimicrobial activity against quinilone-pencillin-resistant Escherichia coli clinical isolate by broth dilution method
Format: functional
Settings: not given

SMILES | MIC [µg/mL]
CO/N=C1\CN(c2nc3c(cc2F)c(=O)c(C(=O)O)cn3C2CC2)CC1CN (stereo not given) [GEMIFLOXACIN] | 50 (≈ 128 µM)
O=C(O)c1cn(C2CC2)c2sc3c4ccccc4[nH]c3c2c1=O | > 100

System: not listed separately
Experiment: Antimicrobial activity against Bacillus thuringiensis var.kurstaki BGSC 4D1 by broth dilution method
Format: functional, Bacillus thuringiensis serovar kurstaki
Settings: not given
Summary of the method: (§2)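 Twofold serial broth dilution in Mueller Hinton Broth. […] Growth (drug-free), DMSO solvent and organism-free sterility tubes were included. Three replicates per organism, at least three independent experiments.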

SMILES | MIC [µg/mL]
CO/N=C1\CN(c2nc3c(cc2F)c(=O)c(C(=O)O)cn3C2CC2)CC1CN (stereo not given) [GEMIFLOXACIN] | 0.015 (≈ 0.0385 µM)
COc1c(C)cc2c([nH]c3c2sc2c3c(=O)c(C(=O)O)cn2C2CC2)c1C | 1.5 (≈ 3.92 µM)
O=C(O)c1cn(C2CC2)c2sc3c4ccccc4[nH]c3c2c1=O | 0.007 (≈ 0.0216 µM)

System: Acinetobacter baumannii
Experiment: Antimicrobial activity against quinilone-pencillin-resistant Acinetobacter baumannii clinical isolate by broth dilution method
Format: functional
Settings: not given

SMILES | MIC [µg/mL]
CO/N=C1\CN(c2nc3c(cc2F)c(=O)c(C(=O)O)cn3C2CC2)CC1CN (stereo not given) [GEMIFLOXACIN] | 100 (≈ 257 µM)
O=C(O)c1cn(C2CC2)c2sc3c4ccccc4[nH]c3c2c1=O | > 100

System: Bacillus subtilis
Experiment: Antimicrobial activity against Bacillus subtilis ATCC 6633 by broth dilution method
Format: functional
Settings: not given
Summary of the method: as §2

SMILES | MIC [ng/mL]
CO/N=C1\CN(c2nc3c(cc2F)c(=O)c(C(=O)O)cn3C2CC2)CC1CN (stereo not given) [GEMIFLOXACIN] | 7 (≈ 0.018 µM)
COc1c(C)cc2c([nH]c3c2sc2c3c(=O)c(C(=O)O)cn2C2CC2)c1C | 3000 (≈ 7.84 µM)
O=C(O)c1cn(C2CC2)c2sc3c4ccccc4[nH]c3c2c1=O | 0.015 (≈ 4.62e-05 µM)

System: Staphylococcus epidermidis
Experiment: Antimicrobial activity against Staphylococcus epidermidis ATCC 12228 by broth dilution method
Format: functional
Settings: not given
Summary of the method: as §2

SMILES | MIC [µg/mL]
CO/N=C1\CN(c2nc3c(cc2F)c(=O)c(C(=O)O)cn3C2CC2)CC1CN (stereo not given) [GEMIFLOXACIN] | 0.015 (≈ 0.0385 µM)
COc1c(C)cc2c([nH]c3c2sc2c3c(=O)c(C(=O)O)cn2C2CC2)c1C | 3 (≈ 7.84 µM)
O=C(O)c1cn(C2CC2)c2sc3c4ccccc4[nH]c3c2c1=O | 0.03 (≈ 0.0925 µM)

System: Pseudomonas aeruginosa
Experiment: Antimicrobial activity against Pseudomonas aeruginosa ATCC 9027 by broth dilution method
Format: functional
Settings: not given
Summary of the method: as §2

SMILES | MIC [µg/mL]
CO/N=C1\CN(c2nc3c(cc2F)c(=O)c(C(=O)O)cn3C2CC2)CC1CN (stereo not given) [GEMIFLOXACIN] | 0.07 (≈ 0.18 µM)
COc1c(C)cc2c([nH]c3c2sc2c3c(=O)c(C(=O)O)cn2C2CC2)c1C | > 100
O=C(O)c1cn(C2CC2)c2sc3c4ccccc4[nH]c3c2c1=O | > 100

System: Staphylococcus aureus
Experiment: Antimicrobial activity against Staphylococcus aureus ATCC 6538 by broth dilution method
Format: functional
Settings: not given
Summary of the method: as §2

SMILES | MIC [µg/mL]
CO/N=C1\CN(c2nc3c(cc2F)c(=O)c(C(=O)O)cn3C2CC2)CC1CN (stereo not given) [GEMIFLOXACIN] | 0.015 (≈ 0.0385 µM)
COc1c(C)cc2c([nH]c3c2sc2c3c(=O)c(C(=O)O)cn2C2CC2)c1C | 6 (≈ 15.7 µM)
O=C(O)c1cn(C2CC2)c2sc3c4ccccc4[nH]c3c2c1=O | 0.003 (≈ 0.00925 µM)

System: A549
Experiment: Antitumor activity against human A549 cells after 72 hrs by MTT assay
Format: functional, cell-based
Settings: A549, 72 h
Summary of the method: (§3)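 Cells were kept at 37 °C in 5% CO₂, in medium with 2 mM glutamine and 10% FBS; HuDe fibroblasts were grown in DMEM. Compounds were freshly dissolved in DMSO (final ≤0.1% v/v; controls received equal solvent) and applied at 0.1–20 µM for 72 h. Viability was read by MTT. IC₅₀ was extrapolated from Hill-fitted dose–response curves, from at least three independent experiments.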

SMILES | IC50 [µM]
COc1c(C)cc2c([nH]c3c2sc2c3c(=O)c(C(=O)O)cn2C2CC2)c1C | 4.7
O=C(O)c1cn(C2CC2)c2sc3c4ccccc4[nH]c3c2c1=O | 10

System: Aspergillus niger
Experiment: Antimicrobial activity against Aspergillus niger ATCC 6275 by broth dilution method
Format: functional
Settings: not given
Summary of the method: (§4)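 Fungi were tested by twofold serial broth dilution in Sabouraud Dextrose Broth. Inoculum was 1x10³ CFU/mL, with 48 h at 30 °C before MIC determination. Growth, DMSO solvent and sterility controls were included. Three replicates per organism, at least three independent experiments.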

SMILES | MIC [µg/mL]
CO/N=C1\CN(c2nc3c(cc2F)c(=O)c(C(=O)O)cn3C2CC2)CC1CN (stereo not given) [GEMIFLOXACIN] | > 100
COc1c(C)cc2c([nH]c3c2sc2c3c(=O)c(C(=O)O)cn2C2CC2)c1C | > 100
O=C(O)c1cn(C2CC2)c2sc3c4ccccc4[nH]c3c2c1=O | > 100

System: Acinetobacter baumannii
Experiment: Antimicrobial activity against Acinetobacter baumannii ATCC 19606 by broth dilution method
Format: functional
Settings: not given
Summary of the method: as §2

SMILES | MIC [µg/mL]
CO/N=C1\CN(c2nc3c(cc2F)c(=O)c(C(=O)O)cn3C2CC2)CC1CN (stereo not given) [GEMIFLOXACIN] | 0.3 (≈ 0.77 µM)
COc1c(C)cc2c([nH]c3c2sc2c3c(=O)c(C(=O)O)cn2C2CC2)c1C | > 100
O=C(O)c1cn(C2CC2)c2sc3c4ccccc4[nH]c3c2c1=O | 0.07 (≈ 0.216 µM)

System: Bacillus cereus
Experiment: Antimicrobial activity against Bacillus cereus ATCC 11778 by broth dilution method
Format: functional
Settings: not given
Summary of the method: as §2

SMILES | MIC [µg/mL]
CO/N=C1\CN(c2nc3c(cc2F)c(=O)c(C(=O)O)cn3C2CC2)CC1CN (stereo not given) [GEMIFLOXACIN] | 0.07 (≈ 0.18 µM)
COc1c(C)cc2c([nH]c3c2sc2c3c(=O)c(C(=O)O)cn2C2CC2)c1C | 3 (≈ 7.84 µM)
O=C(O)c1cn(C2CC2)c2sc3c4ccccc4[nH]c3c2c1=O | 0.007 (≈ 0.0216 µM)

System: NHDF
Experiment: Antitumor activity against human NHDF cells after 72 hrs by MTT assay
Format: functional, cell-based
Settings: not given
Summary of the method: as §3

SMILES | IC50 [µM]
COc1c(C)cc2c([nH]c3c2sc2c3c(=O)c(C(=O)O)cn2C2CC2)c1C | > 10
O=C(O)c1cn(C2CC2)c2sc3c4ccccc4[nH]c3c2c1=O | > 10

System: Saccharomyces cerevisiae
Experiment: Antimicrobial activity against Saccharomyces cerevisiae ATCC 9763 by broth dilution method
Format: functional
Settings: not given
Summary of the method: as §4

SMILES | MIC [µg/mL]
CO/N=C1\CN(c2nc3c(cc2F)c(=O)c(C(=O)O)cn3C2CC2)CC1CN (stereo not given) [GEMIFLOXACIN] | > 100
COc1c(C)cc2c([nH]c3c2sc2c3c(=O)c(C(=O)O)cn2C2CC2)c1C | > 100
O=C(O)c1cn(C2CC2)c2sc3c4ccccc4[nH]c3c2c1=O | > 100

System: not listed separately
Experiment: Inhibition of Escherichia coli DNA gyrase assessed as reduction of DNA supercoiling activity using pBR322 DNA substrate after 30 mins by electrophoresis
Settings: not given

SMILES | IC50 [µg/mL]
O=C(O)c1cn(C2CC2)c2sc3c4ccccc4[nH]c3c2c1=O | 1 (≈ 3.08 µM)

System: Candida tropicalis
Experiment: Antimicrobial activity against Candida tropicalis ATCC 1369 by broth dilution method
Format: functional
Settings: not given
Summary of the method: as §4

SMILES | MIC [µg/mL]
CO/N=C1\CN(c2nc3c(cc2F)c(=O)c(C(=O)O)cn3C2CC2)CC1CN (stereo not given) [GEMIFLOXACIN] | > 100
COc1c(C)cc2c([nH]c3c2sc2c3c(=O)c(C(=O)O)cn2C2CC2)c1C | > 100
O=C(O)c1cn(C2CC2)c2sc3c4ccccc4[nH]c3c2c1=O | > 100

System: Staphylococcus epidermidis
Experiment: Antimicrobial activity against quinilone-pencillin-resistant Staphylococcus epidermidis clinical isolate by broth dilution method
Format: functional
Settings: not given

SMILES | MIC [µg/mL]
CO/N=C1\CN(c2nc3c(cc2F)c(=O)c(C(=O)O)cn3C2CC2)CC1CN (stereo not given) [GEMIFLOXACIN] | 50 (≈ 128 µM)
COc1c(C)cc2c([nH]c3c2sc2c3c(=O)c(C(=O)O)cn2C2CC2)c1C | 3 (≈ 7.84 µM)
O=C(O)c1cn(C2CC2)c2sc3c4ccccc4[nH]c3c2c1=O | 3 (≈ 9.25 µM)

System: MCF7
Experiment: Antitumor activity against human MCF7 cells after 72 hrs by MTT assay
Format: functional, cell-based
Settings: MCF7, 72 h
Summary of the method: as §3

SMILES | IC50 [µM]
COc1c(C)cc2c([nH]c3c2sc2c3c(=O)c(C(=O)O)cn2C2CC2)c1C | 2.5
O=C(O)c1cn(C2CC2)c2sc3c4ccccc4[nH]c3c2c1=O | 5.2

System: Escherichia coli
Experiment: Antimicrobial activity against Escherichia coli ATCC 8739 by broth dilution method
Format: functional
Settings: not given
Summary of the method: as §2

SMILES | MIC [µg/mL]
CO/N=C1\CN(c2nc3c(cc2F)c(=O)c(C(=O)O)cn3C2CC2)CC1CN (stereo not given) [GEMIFLOXACIN] | 0.015 (≈ 0.0385 µM)
COc1c(C)cc2c([nH]c3c2sc2c3c(=O)c(C(=O)O)cn2C2CC2)c1C | > 100
O=C(O)c1cn(C2CC2)c2sc3c4ccccc4[nH]c3c2c1=O | 25 (≈ 77.1 µM)

System: not listed separately
Experiment: Inhibition of Escherichia coli topoisomerase 4 assessed as decatenation of kDNA after 30 mins by electrophoresis
Settings: not given
Summary of the method: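 E. coli topoisomerase IV decatenation of kinetoplast DNA was run in 40 mM HEPES-KOH pH 7.6 with 100 mM potassium glutamate, at varying compound amounts. Products were separated by agarose electrophoresis and quantified by gel documentation. IC₅₀ (µg/mL) is the concentration halving decatenation relative to drug-free enzyme control.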

SMILES | IC50 [µg/mL]
O=C(O)c1cn(C2CC2)c2sc3c4ccccc4[nH]c3c2c1=O | > 24

System: Priestia megaterium
Experiment: Antimicrobial activity against Bacillus megaterium ATCC 19213 by broth dilution method
Format: functional
Settings: not given
Summary of the method: as §2

SMILES | MIC [ng/mL]
CO/N=C1\CN(c2nc3c(cc2F)c(=O)c(C(=O)O)cn3C2CC2)CC1CN (stereo not given) [GEMIFLOXACIN] | 0.3 (≈ 0.00077 µM)
COc1c(C)cc2c([nH]c3c2sc2c3c(=O)c(C(=O)O)cn2C2CC2)c1C | 3000 (≈ 7.84 µM)
O=C(O)c1cn(C2CC2)c2sc3c4ccccc4[nH]c3c2c1=O | 0.015 (≈ 4.62e-05 µM)

System: Staphylococcus aureus
Experiment: Antimicrobial activity against quinilone-pencillin-resistant Staphylococcus aureus isolate SAR 72 by broth dilution method
Format: functional
Settings: not given
Summary of the method: as §1

SMILES | MIC [µg/mL]
CO/N=C1\CN(c2nc3c(cc2F)c(=O)c(C(=O)O)cn3C2CC2)CC1CN (stereo not given) [GEMIFLOXACIN] | 6 (≈ 15.4 µM)
COc1c(C)cc2c([nH]c3c2sc2c3c(=O)c(C(=O)O)cn2C2CC2)c1C | 3 (≈ 7.84 µM)
O=C(O)c1cn(C2CC2)c2sc3c4ccccc4[nH]c3c2c1=O | 0.7 (≈ 2.16 µM)
